# Rows were chosen to be rich in hits. Some 5.6% of all compounds tested hit in one or more screens of this group.
# GRIN3A LBD mod: modulators (binders) of human NR3A ligand-binding domain; actives 2.5% (n = 340,000); AID 1259313; Tm shift relative to glycine control, % at 25 µM; NR3A LBD differential scanning fluorimetry, Tm shift; 0% = protein alone, 100% = glycine-bound protein;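 active = melting temperature shift of at least 10% of the positive control shift, at one fixed dose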
# MPTP block: blocks calcium-induced mitochondrial swelling | isolated mouse mitochondria, Ca2+ swelling absorbance, 30 min | inhibition, % at 10 µM | actives 1.4% (n = 360,000);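 active = inhibition of 50% or more, scaled per plate between neutral and stimulator controls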
# CHOP inh: CHOP inhibition in unfolded protein response; CHO-K1 CHOP-promoter luciferase, tunicamycin-induced, 15-18 h; inhibition, % at 10 µM; actives 3.8% (n = 220,000);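 active = compounds that reduced the stress-induced luciferase reporter signal by more than about 70% of percent inhibition, limit read from the data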
# aDG glyco act: alpha-DG glycosylation activation. Pro5-aDG cells, alpha-DG glycosylation AlphaScreen (IIH6); 0% Pro5, 100% B10-LARGE cell signal. activation, % at 10 µM. actives 0.22% (n = 360,000);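 active = activation of at least 8% versus controls, or a plate z-score of at least 8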;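 also: Pro5 are CHO cells carrying HIG-tagged alpha-DG that lacks glycosylation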
# UPR CHOP act: activators of apoptotic arm of unfolded protein response (CHOP); CHO-CHOP luciferase reporter, UPR activation, luminescence; percent of tunicamycin response over DMSO baseline; activation, % at 10 µM; actives 0.34% (n = 330,000); AID 449763;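 active = at 10 µM dose, activation of 40% or more, normalized to positive control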
#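 System: CHO-CHOP luciferase reporter cell line; amount: 500 cells/well; buffer or medium: F12 medium containing 10% fetal bovine serum; incubation: 6 h compound exposure at 37 °C after overnight seeding; measured by: luciferase luminescence after 10 min with Steady-Glo reagent; evaluation: % reporter activation, DMSO baseline versus tunicamycin full activation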
# XBP1 UPR activ: adaptive UPR (XBP1) activation | CHO-XBP1 luciferase reporter, IRE1-XBP1 UPR activation, luminescence; percent of tunicamycin response, DMSO as zero | activation, % at 20 µM | actives 0.33% (n = 330,000);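 active = versus positive control, 20 µM dose yields 30% or more activation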
#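 Material – CHO cell line with stable XBP1 luciferase reporter · Buffer or medium – F12 plus 10% FBS · Compound – single point, 20 µM final compound, 1% DMSO · Schedule – 16-18 h cell attachment at 37 °C, then 6 h compound exposure · Signal – Steady-Glo luminescence read · Benchmarks – high control tunicamycin 10 µg/mL final, low control DMSO vehicle only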
# CHOP UPR conf: confirmation of apoptotic unfolded protein response (CHOP) activators | shares compounds with UPR CHOP act | CHO-CHOP cells, CHOP-luciferase reporter luminescence; percent of tunicamycin response, DMSO as zero | activation, % at 10 µM | actives 64% (n = 1,000); in the data active = activation above about 33%
# XBP1 UPR conf: confirmation of adaptive unfolded protein response (XBP1) activators; shares compounds with XBP1 UPR activ; AID 485299; CHO-XBP1 IRE1-XBP1 luciferase reporter, luminescence; activation, % at 20 µM; actives 63% (n = 1,000);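 active = reporter signal at least 30% of the positive control's activation in two or more of four replicate wells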
# Hits are given with their value; . = inactive; / = no result given.
SMILES,GRIN3A LBD mod,MPTP block,CHOP inh,aDG glyco act,UPR CHOP act,XBP1 UPR activ,CHOP UPR conf,XBP1 UPR conf
Cc1ccccc1CSCC(=O)Nc1c(C)n(C)n(-c2ccccc2)c1=O,.,.,.,.,.,.,/,/
Cc1ccc2nc(-c3ccc(NC(=S)NC4CC(C)(C)NC(C)(C)C4)cc3)sc2c1,.,.,.,.,60.3,48.8,62.6,60.8
COc1ccc2[nH]c(=O)c3c(c2c1)OC(C)(C)C=C3,.,.,.,.,.,.,/,/
CCN(CC)S(=O)(=O)c1ccc(N/N=C(\C)c2ccc3c(c2)OCO3)c([N+](=O)[O-])c1,.,.,92.5,.,155.0,210.6,62.6,155.4
Cc1cc(Br)ccc1NC(=O)CNC(=O)CN(C)C1CCS(=O)(=O)C1 (stereo not given),.,.,/,.,.,.,/,/
O=C1S/C(=C\C=C\c2ccco2)C(=O)N1c1ccc(O)cc1,.,.,.,.,168.1,36.8,.,.
COc1ccc(/C=c2\s/c(=C(/C#N)C(=O)NCc3ccco3)n(-c3ccccc3)c2=O)cc1,.,.,.,.,43.0,38.3,.,42.9
O=C(O)c1cccc(S(=O)(=O)NCC2COc3ccccc3O2)c1 (stereo not given),.,.,/,.,.,.,/,/
COC(=O)C[C@H]1CC[C@@H](NC(=O)Nc2c(C)noc2C)[C@@H](CO)O1,/,.,/,.,/,/,/,/
COc1ccc(CNC(=O)COc2ccc(C(=O)c3ccc(F)cc3)cc2)cc1,.,.,.,.,56,.,.,/
Cc1ccc2sc(-c3ccc(NC(=O)c4cc(-n5cnnc5)ccc4Cl)cc3)nc2c1,.,.,.,.,85.3,69.4,.,.
Cc1ccc(-c2nc(NC(=O)c3nn(C)cc3[N+](=O)[O-])sc2C)cc1,.,.,.,.,100,.,59,/
CC(C(=O)N(C)Cc1cccc(F)c1)N1CCN(S(=O)(=O)c2ccc3c(c2)OCCCO3)CC1 (stereo not given),.,.,/,.,.,.,/,/
N#Cc1ccc(N/N=C/c2cn(-c3ccccc3)nc2-c2ccccc2)c([N+](=O)[O-])c1,.,.,82.8,.,106.6,42.6,107.7,122.1
CC(C)Oc1cc(C(=O)N2CCC(N3CCCCC3)CC2)ccc1Nc1nnc(Cl)c(Nc2ccccc2S(C)(=O)=O)n1,.,/,/,/,/,/,/,/
CCOc1cc(/C=C2/NC(=S)NC2=O)ccc1OCc1ccc([N+](=O)[O-])cc1,.,.,.,.,165.0,126.9,.,39.4
O=C(COc1ccc(F)cc1Br)Nc1ccccc1N1CCOCC1,.,.,/,.,.,.,/,/
O=c1c2cc(N3CCOCC3)ccc2[nH]c(=S)n1Cc1ccco1,.,.,.,.,.,.,/,/
CCOC(=O)N1CCN(CCC(=O)c2ccc(Br)cc2)CC1,.,.,/,.,.,.,/,/
COCCN(C(=S)Nc1ccc(Cl)cc1OC)C1CCN(C(C)=O)CC1,.,.,.,.,.,.,/,/
CCOc1ccc(NC(=S)NC(=O)/C=C/c2ccc(OC)c(OC)c2)c([N+](=O)[O-])c1,.,.,80.6,.,60.6,167.7,48.9,251.1
CC(C)CNC(=O)c1coc(=O)c(Br)c1,.,.,/,.,175,.,70,/
C/C(=N\NC(=O)C(c1ccccc1)c1ccccc1)c1ccccn1,.,.,.,.,80,.,51,/
Cc1nn(-c2ccccc2)c(C)c1/C=N/NC(=O)CSc1nc2ccccc2c(=O)n1-c1ccc(Br)cc1,.,.,85.2,.,251.7,69.0,59.5,111.3
Cc1cc(OCC(=O)NC2CC(C)(C)NC(C)(C)C2)c2c(C)c(C)c(=O)oc2c1,.,.,/,.,.,.,/,/
SMILES,GRIN3A LBD mod,MPTP block,CHOP inh,aDG glyco act,UPR CHOP act,XBP1 UPR activ,CHOP UPR conf,XBP1 UPR conf
COc1cc(/C=C(/C#N)c2nc3ccccc3[nH]2)ccc1OCC(=O)Nc1ccccc1C,.,.,.,.,299.4,115.8,38.0,78.7
O=Cc1[nH]c2ccccc2c1N(C(=O)CCl)c1ccc([N+](=O)[O-])cc1,.,.,.,.,55,.,.,/
COc1cc(C(=O)COC(=O)c2cc([N+](=O)[O-])ccc2N2CCOCC2)ccc1OC(F)F,.,.,/,.,.,.,/,/
COc1ccc(C(CC(=O)Nc2ccc(F)cc2)c2ccccc2)cc1 (stereo not given),.,.,.,.,.,.,/,/
CCn1cc(C(=O)NC(=S)Nc2sc3c(c2C(=O)OC)CCCCCC3)cn1,.,.,77.7,.,70.6,60.1,35.2,56.9
CCc1nn2c(N)c(/C=C3\C=Nc4ccccc43)c(=O)nc2s1,.,.,.,.,.,.,/,/
Cc1nn(Cc2c(Cl)cccc2Cl)c(C)c1NC(=O)c1sc2ccccc2c1Cl,.,.,.,.,49.5,64.6,39.9,67.0
CCCN(C(=O)c1cccc(S(=O)(=O)N2CCN(C)CC2)c1)c1c(N)n(Cc2ccccc2)c(=O)[nH]c1=O,.,.,/,.,.,.,/,/
CS(=O)(=O)Nc1nnc(CCc2ccccc2)s1,.,.,/,.,.,.,/,/
CCOC(=O)c1ccc(N=c2sc(C(=O)OC)cc(=O)n2Cc2ccco2)cc1,.,.,.,.,41,.,.,/
C=CCc1cccc(/C=N/NC(=O)C[n+]2ccccc2)c1O,.,.,/,.,.,.,/,/
COc1ccc(Oc2nc(-c3ccccn3)nc3ccccc23)cc1,.,.,.,.,52,.,.,/
O=C1c2ccccc2-n2c1nc1ccccc1c2=O,.,.,.,.,77.3,34.2,.,.
COc1cccc(-n2c(SCC(=O)N3CCc4ccccc43)nnc2-c2c[nH]c3ccccc23)c1,.,.,90.4,.,102.2,336.3,43.0,229.4
CC1(c2nnnn2Cc2ccccc2)CCC(=O)N1Cc1cccc(C(F)(F)F)c1 (stereo not given),/,.,/,.,/,/,/,/
CCOC(=O)c1sc(N=NC2=C(O)CC(C)(C)CC2=O)c(C(=O)OCC)c1C,.,.,.,.,.,.,/,/
Oc1ccc(/C=N/Nc2ncnc3c2ncn3Cc2ccccc2)cc1O,.,.,.,.,222.6,136.2,66.9,75.8
COc1ccc(CC(=O)Nc2ccc(-c3noc(-c4ccc(Cl)cc4)n3)cc2)cc1,.,.,.,.,79.0,76.3,.,.

# Bioassay records as filed in PubChem.
